Source: ChEMBL document CHEMBL1799979, “Antifolate and antiproliferative activity of 6,8,10-triazaspiro[4.5]deca-6,8-dienes and 1,3,5-triazaspiro[5.5]undeca-1,3-dienes” (Bioorg Med Chem, 2010)
pIC50: −log10 of the molar value.

Key:
A549 [1] = assay: Growth inhibition of human A549 cells assessed as cell growth at 6.4 uM after 72 hrs by fluorometric microculture cytotoxicity assay in presence of 20 uM thymidine relative to untreated control; format: functional; set-up: scale not given: the % may be the effect or the level left
Outline: (§1)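 A549 cells were seeded and incubated 24 h, then medium was swapped for medium holding a fixed compound concentration alone, or with 20 µM thymidine, 100 µM hypoxanthine, or both. Twelve wells were used per solution, with solvent-matched controls. After 72 h, cells were PBS-washed, given FDA 2 µg/mL for 45 min at 37 °C, and fluorescence read at ex 485/em 535 nm. Growth is relative to control, as mean (SEM), n = 3.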

A549 [2] = assay: Growth inhibition of human A549 cells assessed as cell growth at 6.4 uM after 72 hrs by fluorometric microculture cytotoxicity assay in presence of 100 uM hypoxanthine and 20 uM thymidine relative to untreated control; format: functional; set-up: scale not given: the % may be the effect or the level left; outline: as §1
A549 [3] = assay: Growth inhibition of human A549 cells assessed as cell growth at 6.4 uM after 72 hrs by fluorometric microculture cytotoxicity assay relative to untreated control; format: functional; details: A549, 72 h, read-out: Activity; outline: as §1
A549 [4] = assay: Growth inhibition of human A549 cells assessed as cell growth at 6.4 uM after 72 hrs by fluorometric microculture cytotoxicity assay in presence of 100 uM hypoxanthine relative to untreated control; format: functional; set-up: scale not given: the % may be the effect or the level left; outline: as §1
A549 [5] = assay: Antiproliferative activity against human A549 cells after 72 hrs by fluorometric microculture cytotoxicity assay; details: A549, 72 h
Dihydrofolate reductase = target: T1, Dihydrofolate reductase (Bos taurus, UniProt P00376); assay: Inhibition of bovine liver DHFR using dihydrofolic acid substrate by UV-visible spectrophotometry
T1 sequence (P00376 whole entry): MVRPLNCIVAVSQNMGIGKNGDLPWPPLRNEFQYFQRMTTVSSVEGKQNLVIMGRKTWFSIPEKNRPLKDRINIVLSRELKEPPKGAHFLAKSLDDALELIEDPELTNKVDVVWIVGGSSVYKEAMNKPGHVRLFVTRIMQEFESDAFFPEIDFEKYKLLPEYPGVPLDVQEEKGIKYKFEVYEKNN

A549 [6] = assay: Growth inhibition of human A549 cells assessed as cell growth at 370 nM after 72 hrs by fluorometric microculture cytotoxicity assay in presence of 100 uM hypoxanthine relative to untreated control; format: functional; set-up: scale not given: the % may be the effect or the level left; outline: as §1
A549 [7] = assay: Growth inhibition of human A549 cells assessed as cell growth at 370 nM after 72 hrs by fluorometric microculture cytotoxicity assay in presence of 100 uM hypoxanthine and 20 uM thymidine relative to untreated control; format: functional; set-up: scale not given: the % may be the effect or the level left; outline: as §1
A549 [8] = assay: Growth inhibition of human A549 cells assessed as cell growth at 370 nM after 72 hrs by fluorometric microculture cytotoxicity assay in presence of 20 uM thymidine relative to untreated control; format: functional; set-up: scale not given: the % may be the effect or the level left; outline: as §1
A549 [9] = assay: Growth inhibition of human A549 cells assessed as cell growth at 370 nM after 72 hrs by fluorometric microculture cytotoxicity assay relative to untreated control; format: functional; details: A549, 72 h, read-out: Activity; outline: as §1
A549 [10] = assay: Growth inhibition of human A549 cells assessed as cell growth at 270 nM after 72 hrs by fluorometric microculture cytotoxicity assay in presence of 100 uM hypoxanthine relative to untreated control; format: functional; set-up: scale not given: the % may be the effect or the level left; outline: as §1
A549 [11] = assay: Growth inhibition of human A549 cells assessed as cell growth at 270 nM after 72 hrs by fluorometric microculture cytotoxicity assay relative to untreated control; format: functional; details: A549, 72 h, read-out: Activity; outline: as §1
A549 [12] = assay: Growth inhibition of human A549 cells assessed as cell growth at 270 nM after 72 hrs by fluorometric microculture cytotoxicity assay in presence of 20 uM thymidine relative to untreated control; format: functional; set-up: scale not given: the % may be the effect or the level left; outline: as §1
A549 [13] = assay: Growth inhibition of human A549 cells assessed as cell growth at 270 nM after 72 hrs by fluorometric microculture cytotoxicity assay in presence of 100 uM hypoxanthine and 20 uM thymidine relative to untreated control; format: functional; set-up: scale not given: the % may be the effect or the level left; outline: as §1

SMILES | pIC50 (A549 [5]) | pIC50 (Dihydrofolate reductase) | other results
Nc1nc2[nH]cc(CCc3ccc(C(=O)N[C@@H](CCC(=O)O)C(=O)O)cc3)c2c(=O)[nH]1 [PEMETREXED] | – | – | Activity (A549 [1]): 84.5%; Activity (A549 [2]): 99.3%; growth at 6.4 µM (A549 [3]): 11.7%; Activity (A549 [4]): 12.6%
NC1=NC2(CCCC2)N(OCCCOc2ccc([N+](=O)[O-])cc2)C(N)=N1 | 7.18 | 8.08 | –
NC1=NC2(CCCCC2)N(OCCCOc2ccccc2)C(N)=N1 | 7.16 | – | –
Cc1ccc(OCCCON2C(N)=NC(N)=NC23CCCCC3)cc1 | 7.08 | 7.76 | –
NC1=NC2(CCCCC2)N(OCCCOc2ccc(F)cc2)C(N)=N1 | 7.23 | 7.81 | –
CC(=O)c1ccc(OCCCON2C(N)=NC(N)=NC23CCCCC3)cc1 | 6.84 | 7.88 | –
CC(C)(C)c1ccc(OCCCON2C(N)=NC(N)=NC23CCCC3)cc1 | 6.80 | 7.77 | –
CN(Cc1cnc2nc(N)nc(N)c2n1)c1ccc(C(=O)N[C@@H](CCC(=O)O)C(=O)O)cc1 [METHOTREXATE] | 7.43 | – | Activity (A549 [6]): 16%; Activity (A549 [7]): 96.6%; Activity (A549 [8]): 77.3%; growth at 0.37 µM (A549 [9]): 14.3%
Cl.NC1=NC2(CCCC2)N(OCCCOc2ccc(Cl)cc2)C(N)=N1 | 7.57 | 8.14 | Activity (A549 [10]): 14.3%; growth at 0.27 µM (A549 [11]): 15.2%; Activity (A549 [12]): 68%; Activity (A549 [13]): 90%
NC1=NC2(CCCC2)N(OCCCOc2ccccc2)C(N)=N1 | 7.40 | – | –
COc1ccc(OCCCON2C(N)=NC(N)=NC23CCCC3)cc1 | 7.23 | 7.95 | –
N#Cc1ccc(OCCCON2C(N)=NC(N)=NC23CCCCC3)cc1 | 6.93 | 8.01 | –
N#Cc1ccc(OCCCON2C(N)=NC(N)=NC23CCCC3)cc1 | 7.22 | 8.12 | –
CC(C)(C)c1ccc(OCCCON2C(N)=NC(N)=NC23CCCCC3)cc1 | 6.30 | 7.67 | –
NC1=NC2(CCCCC2)N(OCCCOc2ccc(Cl)cc2)C(N)=N1 | 7.30 | 7.86 | –
NC1=NC2(CCCCC2)N(OCCCOc2ccc([N+](=O)[O-])cc2)C(N)=N1 | 6.48 | 7.83 | –
COc1ccc(OCCCON2C(N)=NC(N)=NC23CCCCC3)cc1 | 7.29 | 8.21 | –
CC(=O)c1ccc(OCCCON2C(N)=NC(N)=NC23CCCC3)cc1 | 7.22 | 8.04 | –
NC1=NC2(CCCCC2)N(OCCCOc2ccc(S(N)(=O)=O)cc2)C(N)=N1 | 6.78 | 8.25 | –
NC1=NC2(CCCC2)N(OCCCOc2ccc(F)cc2)C(N)=N1 | 7.23 | 8.00 | –
Cc1ccc(OCCCON2C(N)=NC(N)=NC23CCCC3)cc1 | 7.32 | 8.02 | –
